Data set [1] has as its target T1, Peroxisome proliferator-activated receptor gamma (Homo sapiens) (UniProt P37231).
T1 sequence (whole entry): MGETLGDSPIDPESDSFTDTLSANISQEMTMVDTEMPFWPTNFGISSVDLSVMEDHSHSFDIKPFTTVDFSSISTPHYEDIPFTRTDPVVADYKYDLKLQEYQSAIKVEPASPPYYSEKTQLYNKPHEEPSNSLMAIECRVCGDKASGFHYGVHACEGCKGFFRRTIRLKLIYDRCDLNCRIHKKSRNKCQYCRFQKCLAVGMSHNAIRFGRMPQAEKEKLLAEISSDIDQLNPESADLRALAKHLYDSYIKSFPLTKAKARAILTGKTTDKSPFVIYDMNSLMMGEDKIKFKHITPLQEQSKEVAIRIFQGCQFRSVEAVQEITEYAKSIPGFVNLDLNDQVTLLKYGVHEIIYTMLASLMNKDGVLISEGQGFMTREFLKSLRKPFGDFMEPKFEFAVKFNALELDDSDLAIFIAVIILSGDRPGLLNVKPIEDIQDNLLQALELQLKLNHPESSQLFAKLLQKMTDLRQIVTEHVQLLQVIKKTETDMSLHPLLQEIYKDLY
The data set can be described thus: Binding affinity to PPARgamma (unknown origin) at 10 uM.

Data set [2] deals with T2, Melatonin receptor type 1B (Homo sapiens) (UniProt P49286).
T2 sequence (whole entry): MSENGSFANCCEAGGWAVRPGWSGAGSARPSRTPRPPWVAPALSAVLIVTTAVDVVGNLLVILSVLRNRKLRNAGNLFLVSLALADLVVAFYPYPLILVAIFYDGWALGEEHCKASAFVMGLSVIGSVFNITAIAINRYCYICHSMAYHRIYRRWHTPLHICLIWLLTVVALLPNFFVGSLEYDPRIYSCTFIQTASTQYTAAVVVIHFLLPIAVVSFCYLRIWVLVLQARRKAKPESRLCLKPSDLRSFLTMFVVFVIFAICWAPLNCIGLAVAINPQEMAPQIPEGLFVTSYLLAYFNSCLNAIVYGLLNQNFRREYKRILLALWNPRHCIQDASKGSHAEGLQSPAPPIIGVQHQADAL
The data set can be described thus: Agonist activity at human recombinant melatonin receptor-2 expressed in CHO cells assessed as decrease of cAMP level after 10 mins by HTRF assay relative to melatonin. The format is functional, cell-based.

Data set [3] can be described thus: Induction of primary neuronal stem cell maturation derived from subgranular zone of dentate gyrus of Wistar rat hippocampus assessed as upregulation of MAP-2 expression incubated for 7 days by DAPI staining-based fluorescence microscopic analysis. The format is functional. The conditions noted are these: Primary neuron. A digest of the protocol:
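Neurospheres came from the SGZ of the dentate gyrus of adult male Wistar rats (8-12 weeks). They were grown in DMEM/F12 with 10 ng/mL EGF, 10 ng/mL FGF and B27. After 3 days, cultures were treated with compounds for 7 days. They were then plated on poly-L-lysine coverslips for 48 h with serum and without growth factors. Cells were immunostained for TuJ1 and MAP-2 with DAPI nuclei. Positive cells were counted by fluorescence microscopy in five NS per condition over three independent experiments. Untreated cultures gave basal values.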

Data set [4] concerns the target 5-hydroxytryptamine receptor 2B (Homo sapiens) (UniProt P41595). Briefly: Binding affinity to 5HT-2B receptor (unknown origin) at 10 uM.
The target in data set [5] is T3, 5-hydroxytryptamine receptor 2C (Homo sapiens) (UniProt P28335).
T3 sequence (whole entry): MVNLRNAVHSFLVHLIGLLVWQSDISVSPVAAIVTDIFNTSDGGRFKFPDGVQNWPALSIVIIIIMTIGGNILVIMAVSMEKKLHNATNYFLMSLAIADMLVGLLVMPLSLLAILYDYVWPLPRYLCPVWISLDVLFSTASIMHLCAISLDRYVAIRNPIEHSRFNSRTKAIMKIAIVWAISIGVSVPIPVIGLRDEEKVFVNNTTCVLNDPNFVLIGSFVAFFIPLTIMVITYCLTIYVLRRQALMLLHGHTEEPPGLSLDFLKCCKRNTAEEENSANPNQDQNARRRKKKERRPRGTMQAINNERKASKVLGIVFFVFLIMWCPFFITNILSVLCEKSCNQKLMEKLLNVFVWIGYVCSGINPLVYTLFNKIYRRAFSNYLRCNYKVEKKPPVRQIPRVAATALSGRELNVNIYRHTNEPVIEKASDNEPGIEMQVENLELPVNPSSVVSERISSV
Briefly: Binding affinity to 5HT-2C receptor (unknown origin) at 10 uM.

Data set [6] is described as follows: Permeability of the compound at 100 ug/ml after 240 mins by PAMPA. Conditions: 4 h. The format is physicochemical. The gist of the method: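 For PAMPA-BBB, the filter was coated with porcine brain lipid in dodecane (20 mg/mL). Donor compound was 100 µg/mL in PBS:ethanol 70:30, pH 7.4, and the acceptor held PBS:ethanol 70:30. Plates were incubated 240 min at 25 °C. Acceptor concentration was read by UV-Vis at five wavelengths in four wells, over at least three runs. Eleven quality-control standards were included.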
(In general: In PAMPA a lipid-coated filter parts donor from acceptor wells.)

Each structure is given as a SMILES string. The source made the active and inactive calls. The rule behind the calls is not given here.

For orientation: Emax means the size of the effect at its maximum, as opposed to the concentration needed.

Chain of 5-hydroxytryptamine receptor 2B (Homo sapiens) (P41595 whole entry): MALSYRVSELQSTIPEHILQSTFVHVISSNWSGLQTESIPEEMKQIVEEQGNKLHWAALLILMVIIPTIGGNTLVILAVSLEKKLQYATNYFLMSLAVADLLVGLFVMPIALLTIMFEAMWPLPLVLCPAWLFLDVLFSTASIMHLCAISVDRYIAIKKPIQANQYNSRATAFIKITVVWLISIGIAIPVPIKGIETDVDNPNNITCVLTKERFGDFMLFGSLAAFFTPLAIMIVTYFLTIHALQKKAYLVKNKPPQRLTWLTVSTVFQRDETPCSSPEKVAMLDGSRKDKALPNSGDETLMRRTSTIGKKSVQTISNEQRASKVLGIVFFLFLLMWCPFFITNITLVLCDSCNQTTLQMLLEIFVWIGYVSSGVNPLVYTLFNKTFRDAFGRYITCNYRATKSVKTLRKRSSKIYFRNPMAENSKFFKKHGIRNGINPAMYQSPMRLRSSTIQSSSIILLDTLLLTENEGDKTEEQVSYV

With `COc1ccc2[nH]cc(CCc3nnc(C)o3)c2c1`, the outcome in data set [1], in data set [4] and in data set [5] was inactive. Further, in data set [2], the Emax was 92%. Besides, the Activity entry in data set [3] is “Dose-dependent effect”. Moreover, the permeability entry in data set [6] is “permeable”.

Values taken from ChEMBL document CHEMBL3580567 (J Med Chem, 2015).
